Measured values as given in the array DNA melting data of Ke et al. (doi:10.1101/2024.01.08.574731).

What was measured:
[1] = melting temperature; fluorescence melt of hairpins on a sequencing array, two-state fit, raised by 9.35 °C to match UV melts; details: sodium 0.088 M
Procedure, shortened: (§1)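 With Cy3 and quencher oligos annealed, library hairpins on a sequenced MiSeq flow cell were imaged for Cy3 fluorescence in 50 mM Na-HEPES pH 8.0, 25 mM NaCl, in 2.5 °C steps up to 60 °C. Melting temperature and folding enthalpy were derived from bootstrapped two-state fits of signals normalised to pre-quench Cy3 and to control constructs. Four replicates were combined by inverse variance, with fitted temperatures raised by 9.35 °C to match UV melts.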

[2] = folding enthalpy; higher = less favourable; fluorescence melt of hairpins on a sequencing array, two-state fit; details: sodium 0.088 M
Procedure, shortened: as §1

Sequence | Tm [1] [°C] | folding enthalpy [2] [kcal/mol]
GTGCCGGGAAACTGGCGC (.(((.(....).))).) | 53.4 | -30.4
GTCGGTACGAAAGTAGAC (((..(((....)))))) | 31.9 | -10.7
GGAGACGAAAGTCGTTCC ((((((....)))..))) | 36.7 | -11.8
CGGGTCGGAAACGAACCG (((.(((....))).))) | 59.6 | -42.8
GGCTCGACGAAAGTCGCC (((..(((....)))))) | 35.1 | -8
GAAAGTGGAAACACTTCC (.(((((....))))).) | 33.7 | -16.6
GCCTGTCCGAAAGGAGGC (((..(((....)))))) | 46.6 | -19.2
GCATCACGAAAGTGCTGC (((.(((....))).))) | 52.4 | -44
GAAGGACCGAAAGGTTTC (((..(((....)))))) | 24 | -10.4
TTCCAGAAATGGAA (((((....))))) | 31 | -9.36
GGCTAGGGAAACCCAGCC ((((.((....)).)))) | 52.1 | -39.4
GATCATAGATATGATC ((((((....)))))) | 47.3 | -33.6
GTTGGACGAAAGTCAAC (((.(((....)))))) | 48.6 | -17.5
GCCGGCGGAAACACCGGC (((((.(....).))))) | 66.8 | -44.1
GTATCCACGAAAGTGTAC (((..(((....)))))) | 21.2 | -10.6
GGCTTCGAAAGAAGAGCC ((((((....)))..))) | 45.3 | -21.8
GTATCCGGAAACGGACAC ((.((((....)))).)) | 39 | -19.8
GACGGCGAAAGCCTGTC ((((((....))).))) | 58.6 | -15.6
GACACAGCGAAAGCTGTC (((..(((....)))))) | 32.3 | -8.05
GGCCAGACGAAAGTCGCC (((..(((....)))))) | 54.1 | -13.3
GCATGGCGAAAGCCGCGC ((..(((....)))..)) | 61.1 | -19.7
GATCTCACTGAGATC ((((((...)))))) | 52.1 | -34
GATCCCTCGCGGGATC ((((((....)))))) | 59.6 | -39.1

Sequence | Tm [1] [°C] | folding enthalpy [2] [kcal/mol]
GTCACCGGAAACGGTAAC ((.((((....)))).)) | 38.4 | -16.6
GCCGAGCGAAAGCTGTGC ((..(((....)))..)) | 41.2 | -15.2
GGCAGTGGAAACACTGTC (.(((((....))))).) | 54.1 | -30.2
GATCGAAAGTCGATC ((((((...)))))) | 48.8 | -30.5
AGAGAGAAATCTCT (((((....))))) | 23.2 | -8.28
GGGTCCGAAAGGACTCCC ((((((....)))..))) | 50.6 | -11
GATCGAAGCGTCGATC ((((((....)))))) | 51.1 | -39.9
GCATGGCGAAAGCCCCGC ((..(((....)))..)) | 29.6 | -12.4
GGTCCGGGAAACCGGGCC ((.((((....)))).)) | 68 | -32.5
CGCTTCGGAAACGAGGCG (((.(((....))).))) | 55.9 | -42.4
GATCGTTTATACGATC ((((((....)))))) | 57.5 | -38.7
CGTTCGGAAACGATACG ((((((....))).))) | 42.1 | -27.1
GTAACTCGAAAGAGATAC (((.(((....))).))) | 42 | -27.6
GCGATGTCTCGC ((((....)))) | 48.6 | -19.6
CGTCACGGAAACGTAACG (((.(((....))).))) | 41.6 | -43.1
GCAATGCGAAAGCAACGC ((..(((....)))..)) | 40.2 | -14.4
GGATTGGGAAACTAATCC (((((.(....).))))) | 43.5 | -33.9
GCGATCGGAAACGACCGC (((.(((....))).))) | 55.5 | -48.9
GCGGAACGCCGC ((((....)))) | 58.4 | -9.84
GAGACCCGAAAGGGCTC (((.(((....)))))) | 55.4 | -26.8
GAGTGAGGAAACTTACTC ((((.((....)).)))) | 38.1 | -28
GACTCCGAAAGGATGTC ((((((....))).))) | 51 | -30.7
GTCTATGGAAACATGGAC (((.(((....))).))) | 45.6 | -31.1
